# Assay results taken from ChEMBL document CHEMBL1140232, “Surprising alteration of antibacterial activity of 5"-modified neomycin against resistant bacteria” (2008).
# Experiments:
# Escherichia coli [1] = test: Antibacterial activity against Escherichia coli TG1 pET28a plasmid encoded for APH(3')-3a after 12 to 18 hrs; format: functional
# Method in brief: (§1)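 Broth microdilution. Bacterial suspension adjusted with broth to absorbance 0.08–0.1 at 625 nm, diluted further in broth, and mixed in wells with 2-fold serial dilutions of compound. Plates incubated at 35°C for 12–18 h. MIC is the lowest concentration inhibiting growth; each determination repeated at least three times.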
# Escherichia coli [2] = test: Antibacterial activity against aminoglycoside-susceptible Escherichia coli TG1 after 12 to 18 hrs; format: functional; method in brief: as §1
# Escherichia coli [3] = test: Antibacterial activity against Escherichia coli TG1 pSF815 plasmid encoded for AAC(6')/APH(2') after 12 to 18 hrs; format: functional; method in brief: as §1
# Enterococcus faecalis [4] = test: Antibacterial activity against vancomycin-susceptible and aminoglycosides-resistant Enterococcus faecalis ATCC 29212 after 12 to 18 hrs; format: functional
# Method in brief: (§2)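 Broth microdilution MIC. Culture diluted with broth to an absorbance of 0.08–0.1 at 625 nm. 100 μL of this was diluted into 10 mL broth and dispensed into 96-well plates. Each well received 50 μL inoculum plus 50 μL of a 2-fold compound dilution series. Plates were incubated at 35°C for 12–18 h. MIC is the lowest concentration that inhibits growth, from at least three repeats.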
# Staphylococcus aureus [5] = test: Antibacterial activity against aminoglycoside-susceptible Staphylococcus aureus ATCC 25923 after 12 to 18 hrs; format: functional; method in brief: as §1
# Klebsiella pneumoniae [6] = test: Antibacterial activity against ampicillin-resistant and aminoglycosides-susceptible Klebsiella pneumoniae ATCC 13883 after 12 to 18 hrs; format: functional; method in brief: as §2
# Escherichia coli [7] = test: Antibacterial activity against Escherichia coli TG1 pTZ19U-3 plasmid encoded for APH(3')-1 after 12 to 18 hrs; format: functional; method in brief: as §1
# Enterococcus [8] = test: Ratio of kcat to Km of Enterococcus APH(3')-3a
# Klebsiella pneumoniae [9] = test: Antibacterial activity against multidrug-resistant Klebsiella pneumoniae ATCC 700603 isolate after 12 to 18 hrs; format: functional; method in brief: as §2
# Enterococcus [10] = test: Activity of Enterococcus APH(3')-3a
# Escherichia coli [11] = test: Antibacterial activity against aminoglycoside-susceptible Escherichia coli ATCC 25922 after 12 to 18 hrs; format: functional; method in brief: as §1
# Pseudomonas aeruginosa = test: Antibacterial activity against aminoglycosides-resistant Pseudomonas aeruginosa ATCC 27853 expressing APH(3')-2b after 12 to 18 hrs; format: functional; method in brief: as §2
# Staphylococcus aureus [12] = test: Antibacterial activity against methicillin-resistant Staphylococcus aureus ATCC 33591 after 12 to 18 hrs; format: functional; method in brief: as §2
# Enterococcus faecalis [13] = test: Antibacterial activity against vancomycin-resistant Enterococcus faecalis ATCC 51299 expressing vanB, ant(6)-1, aac(6')-aph(2') resistant gene after 12 to 18 hrs; format: functional; method in brief: as §2
Structure (SMILES),MIC (Escherichia coli [1]) [µg/mL],MIC (Escherichia coli [2]) [µg/mL],MIC (Escherichia coli [3]) [µg/mL],MIC (Enterococcus faecalis [4]) [µg/mL],MIC (Staphylococcus aureus [5]) [µg/mL],MIC (Klebsiella pneumoniae [6]) [µg/mL],MIC (Escherichia coli [7]) [µg/mL],kcat/Km (Enterococcus [8]) [×10⁴ /M/s],MIC (Klebsiella pneumoniae [9]) [µg/mL],Km (Enterococcus [10]) [µM],Vmax (Enterococcus [10]) [µmol/min/mg],kcat (Enterococcus [10]) [s⁻¹],MIC (Escherichia coli [11]) [µg/mL],MIC (Pseudomonas aeruginosa) [µg/mL],MIC (Staphylococcus aureus [12]) [µg/mL],MIC (Enterococcus faecalis [13]) [µg/mL]
NC[C@@H]1O[C@H](O[C@H]2[C@@H](O)[C@H](O[C@@H]3[C@@H](O)[C@H](N)C[C@H](N)[C@H]3O[C@H]3O[C@H](CN)[C@@H](O)[C@H](O)[C@H]3N)O[C@@H]2CO)[C@H](N)[C@@H](O)[C@@H]1O [FRAMYCETIN],64,4,4,64,1,4,≥ 2000,26.8,16,6,3.22,1.61,4,64,125,≥ 250
CCCCCCCCCCCCCCCC(=O)NC[C@H]1O[C@@H](O[C@@H]2[C@@H](O)[C@H](N)C[C@H](N)[C@H]2O[C@H]2O[C@H](CN)[C@@H](O)[C@H](O)[C@H]2N)[C@H](O)[C@@H]1O[C@H]1O[C@@H](CN)[C@@H](O)[C@H](O)[C@H]1N,1,2,16,2,2,8,8,0.72,16,58,0.85,0.42,4,4,2,4
NCC(=O)NC[C@H]1O[C@@H](O[C@@H]2[C@@H](O)[C@H](N)C[C@H](N)[C@H]2O[C@H]2O[C@H](CN)[C@@H](O)[C@H](O)[C@H]2N)[C@H](O)[C@@H]1O[C@H]1O[C@@H](CN)[C@@H](O)[C@H](O)[C@H]1N,32,8,8,32,1,4,500,0.6,8,75,0.88,0.44,16,8,16,≥ 250
CCCCCCCCCCCCCCCCCC(=O)NC[C@H]1O[C@@H](O[C@@H]2[C@@H](O)[C@H](N)C[C@H](N)[C@H]2O[C@H]2O[C@H](CN)[C@@H](O)[C@H](O)[C@H]2N)[C@H](O)[C@@H]1O[C@H]1O[C@@H](CN)[C@@H](O)[C@H](O)[C@H]1N,2,2,32,4,4,8,8,0.7,32,60,0.84,0.42,4,8,4,8
